How the values were obtained:
Type in all cases: functional
Ctenocephalides felis = experiment: Insecticidal activity against Ctenocephalides felis
Aedes aegypti = experiment: Insecticidal activity against Aedes aegypti
Summary of the method: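 Mosquito larvae were exposed to test compounds and killing was scored. Activity is reported as the LD90 in ng/mL.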

Lucilia sericata = experiment: Insecticidal activity against Lucilia sericata
Summary of the method: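 Blowfly larvae were exposed to test compounds and killing was scored. Activity is reported as the LD90 in ng/mL.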

CC(C)=CCc1c2c(cc3c4c([nH]c13)[C@@]1(C)[C@@H](CC[C@@H]3[C@]1(C)CC[C@]1(O)O[C@H]([C@H](O)[C@H](C)C(=O)[O-])C[C@@]31C)C4)C1=CC(C)(C)OC(C)(C)[C@H]1[C@@H]2O.[Na+]
LD90 (Ctenocephalides felis): >100 µg/mL

C=C(C)[C@H]1C(=O)c2c3c(cc4c5c(n1c24)[C@@]1(C)C(CC[C@H]2[C@](C)(/C=C/C=C(\C)C(=O)O)[C@@H](O)CC[C@@]21C)C5)C1=CC(C)(C)OC(C)(C)C1[C@@H]3O (stereo not given in full) [NOD ACID A]
LD90 (Aedes aegypti): 500 ng/mL
LD90 (Lucilia sericata): 300 ng/mL
LD90 (Ctenocephalides felis): 1 µg/mL

C=C(C)[C@H]1C(=O)c2c3c(cc4c5c(n1c24)[C@@]1(C)[C@@H](CC[C@@H]2[C@]1(C)CC[C@]1(O)O[C@H](/C=C(\C)C(=O)O)C[C@@]21C)C5)C1=CC(C)(C)OC(C)(C)[C@H]1[C@@H]3O [NODULISPORIC ACID A1]
LD90 (Aedes aegypti): 200 ng/mL
LD90 (Lucilia sericata): 300 ng/mL
LD90 (Ctenocephalides felis): 5 µg/mL

C=C(C)[C@H]1C(=O)c2c3c(cc4c5c(n1c24)[C@@]1(C)[C@@H](CC[C@@H]2[C@]1(C)CC[C@]1(O)O[C@H](C(O)C(C)C(=O)O)C[C@@]21C)C5)C1=CC(C)(C)OC(C)(C)[C@H]1[C@@H]3O (stereo not given in full) [NODULISPORIC ACID A2]
LD90 (Aedes aegypti): 800 ng/mL
LD90 (Lucilia sericata): 600 ng/mL
LD90 (Ctenocephalides felis): 10 µg/mL

CC(C)=CCc1c2c(cc3c4c([nH]c13)[C@@]1(C)[C@@H](CC[C@@H]3[C@]1(C)CC[C@]1(O)O[C@H](/C=C(\C)C(=O)[O-])C[C@@]31C)C4)C1=CC(C)(C)OC(C)(C)[C@H]1[C@@H]2O.[Na+] [NODULISPORIC ACID C1]
LD90 (Ctenocephalides felis): >100 µg/mL

CC(C)=CCc1c2c(cc3c4c([nH]c13)[C@@]1(C)[C@@H](CC[C@H]3[C@](C)(/C=C/C=C(\C)C(=O)[O-])[C@@H](O)CC[C@@]31C)C4)C1=CC(C)(C)OC(C)(C)[C@H]1[C@@H]2O.[Na+] [NODULISPORIC ACID C SODIUM]
LD90 (Aedes aegypti): 10000 ng/mL
LD90 (Lucilia sericata): 10500 ng/mL
LD90 (Ctenocephalides felis): 10 µg/mL

CN1C(=O)[C@]23C[C@H]4C(C)(C)[C@@]5(C[C@@]41CN2CC[C@@]3(C)O)C(=O)Nc1cc2c(cc15)OC(C)(C)C=CO2 [PARAHERQUAMIDE]
LD90 (Aedes aegypti): 50000 ng/mL
LD90 (Lucilia sericata): 50000 ng/mL
LD90 (Ctenocephalides felis): >100 µg/mL

IVERMECTIN
LD90 (Aedes aegypti): 5 ng/mL
LD90 (Lucilia sericata): 40 ng/mL
LD90 (Ctenocephalides felis): 10 µg/mL

From ChEMBL document CHEMBL1159336, “Nodulisporic acids C, C1, and C2: a series of D-ring-opened nodulisporic acids from the fungus Nodulisporium sp” (2003)
